# Sampled rows, rich in hits. Any-hit rate of the full collection: about 1.9%.
# VIM-2 inhibitor: inhibitors of Pseudomonas aeruginosa VIM-2 metallo-beta-lactamase. purified VIM-2, nitrocefin hydrolysis, epi-absorbance fluorescence. inhibition, % at 5.6 µM. 290,000 tested, 0.89% active;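 active = inhibition above the mean of all tested compounds plus 3 SD, cutoff set per screening run, cut at about 7.5% in these data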;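 also: red hydrolysis product quenches plate fluorescence so inhibitors raise well fluorescence; 0% = enzyme with DMSO and 100% = DMSO without enzyme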
# IMP-1 inhibitor: inhibitors of Pseudomonas aeruginosa IMP-1 metallo-beta-lactamase; purified IMP-1, nitrocefin hydrolysis, epi-absorbance fluorescence; inhibition, % at 5.6 µM; 290,000 tested, 0.45% active; AID 1556;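 active = inhibition above the mean plus 3 SD of all compounds in the same screening run, cut at about 4.5% in these data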;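 also: 0% = IMP-1 with DMSO and 100% = DMSO wells lacking enzyme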
#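 System – purified recombinant IMP-1 beta-lactamase · Input – IMP-1 dispensed at 0.2 nM · Timing – 15 min preincubation plus 25 min reaction at 25 °C · Signal – Epi-absorbance fluorescence, 480 nm excitation, 530 nm emission · Measure – percent IMP-1 inhibition derived from blank-referenced optical density · Controls – Enzyme-plus-DMSO low control, enzyme-free DMSO high control · Replication – singlicate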
# core dimer inh: HCV core protein dimerization inhibition; 300,000 tested, 0.33% active; AID 1899; inhibition, % at 5 µM; TR-FRET GST/Flag-core106 dimerization, 1536-well;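 active = inhibition above the mean of all tested compounds plus 3 SD, set per screening campaign, cut at about 45% in these data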
#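 Material: GST/Flag-tagged HCV core106 proteins. Incubation: 4 h, 22.5 °C incubation. Read-out basis: inhibition (%) from 671 over 617 nm ratio. Measured by: TR-FRET, excitation 340 nm, emission 617 and 671 nm.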
# NadD block: inhibitors of Staphylococcus aureus NadD | purified NadD enzyme, colorimetric absorbance read-out | inhibition, % at 20 µM | 360,000 tested, 0.78% active | AID 602399; in the data active = inhibition above about 26%
# Starred values were filed as active, the others as inactive; i = inactive; x = not tested or not shown; ! = repeats disagree.
SMILES,VIM-2 inhibitor,IMP-1 inhibitor,core dimer inh,NadD block
CN(/N=C/c1cc(Br)cc(Br)c1O)c1ccccc1,1,8.3*,-3,-4
COc1cc(NC(=O)CSc2nnc(-c3cc(C)on3)o2)cc(OC)c1,-3,-2,-10,-2
Cc1cc(NC(=O)COC(=O)C2CSC3(C)CCC(=O)N23)ccc1Br (stereo not drawn),x,x,x,-4
CC(=O)Nc1ccc2c(CN3C(=O)NC(C)(c4ccc(C)cc4)C3=O)cc(=O)oc2c1 (stereo not drawn),-1,-2,-4,16
CCCOC(=O)c1cc(=O)[nH]c2ccccc12,0,4.5*,3,-5
N=c1c(S(=O)(=O)c2ccccc2)cc2c(=O)n3ccccc3nc2n1Cc1ccco1,2,-2,87*,16
Cc1cccn2c(=O)c3cc(S(=O)(=O)c4ccccc4)c(=N)n(Cc4ccco4)c3nc12,0,-1,26,2
COC(=O)c1ccc(NS(=O)(=O)c2ccc(Cl)cc2)o1,1,2,8,-1
Cc1cccc(NC(=O)CN2C(=O)S/C(=C\c3ccc(-c4cccc(C(=O)O)c4C)o3)C2=O)c1,-1,-1,2,x
CC1CCC2(CC1)NC(=O)N(CC(=O)Nc1sc3c(c1C(N)=O)CCC3)C2=O (stereo not drawn),1,-1,52*,17
Oc1c(Br)cc(Br)cc1/C=N/c1nccs1,x,x,x,5
Cc1ccn2c(Nc3ccc4c(c3)OCO4)c(-c3ccccn3)nc2c1,39*,-5,-14,9
CCN1CCN(C(=O)Cn2nc(C)c3sc4ccccc4c3c2=O)CC1,9.3*,-1,7,-4
Cc1cc(C(=O)OCC(=O)Nc2cccc(S(=O)(=O)N(C)C)c2)c2ccccc2n1,-2,-2,2,-5
O=C1c2cccc3c(O)ccc(c23)C(=O)N1Cc1ccccc1,11*,4,-12,3
COc1ccc(CCNC(=O)Nc2nc(C(N)C3CCCCC3)cs2)cc1OC (stereo not drawn),x,x,x,-9
CCC1=NN2C(=N)/C(=C/c3ccc(OS(=O)(=O)c4ccccc4)cc3)C(=O)N=C2S1,-4,-2,6,34*
S=C(NCCc1ccccc1)Nc1c(Cl)cccc1Cl,-4,-4,-11,-3
CCOC(=O)c1[nH]c2ccc(OC)cc2c1NC(=O)c1ccccc1C(=O)O,-1,-2,-18,-1
Cc1cc(/C=C\c2ccc3cc(N(C)C)ccc3[n+]2C)c(C)n1-c1ccccc1,x,x,40,74*
O=C(NCc1ccco1)c1cnn2c(C(F)(F)F)cc(-c3cccs3)nc12,9.3*,-3,13,4
Cc1nn(-c2ccccc2)c(C)c1NC(=O)COC(=O)Cc1ccccc1F,x,x,-2,-3
Cc1c(O)ccc2c3c(c(=O)oc12)CCCC3,10*,-5,4,9
Cc1ccc(N(C)S(=O)(=O)c2cccc(C(=O)NNC(=O)c3ccncc3)c2)cc1,x,x,x,0
CO/N=C(/C(=O)N[C@@H]1C(=O)N2C(C(=O)O)=CCS[C@H]12)c1cnc(N)s1,0,0,14,39*
SMILES,VIM-2 inhibitor,IMP-1 inhibitor,core dimer inh,NadD block
COc1ccccc1N1CCN(C2CCN(C(=O)COc3cccc(C)c3)CC2)CC1,3,1,0,-3
CCN(CC)C(=O)Cn1c(=O)n(CCCC(=O)NCc2ccccc2)c(=O)c2sccc21,-1,-2,3,-4
CC(C)Cc1nnc(NC(=O)CCC(=O)N2CCN(Cc3ccccc3)CC2)s1,-4,-2,2,-5
CNC(=O)c1cc(Oc2ccc(NC(=O)c3[nH]c(-c4ccccc4)c4c3C(=O)N(C)C4=O)cc2)ccn1,x,x,x,8
CNC(=O)COC(=O)c1cc(-c2ccco2)nc2ccccc12,-2,-2,48*,-2
COC(CN1C(=O)C(=O)/C(=C(/O)c2ccccc2)C1c1ccccn1)OC (stereo not drawn),9.6*,-3,-1,3
COC(=O)c1cc(NC(=O)Cc2cccs2)cc(C(=O)OC)c1,1,-1,49*,-4
O=C(/C=C/c1cn(-c2ccccc2)nc1-c1cccnc1)c1ccco1,-2,-3,62*,13
CCOc1ccc(-c2nn(-c3ccccc3)cc2/C=C2\SC(=S)N(C3CCS(=O)(=O)C3)C2=O)cc1 (stereo not drawn),-1,-5,25,22
Cc1cc(N2CCN(c3nc4ccccc4s3)CC2)n2ncnc2n1,8.2*,-1,9,-2
CCSc1ncnc2c1sc1nc(-c3ccco3)c3c(c12)CC(C)(C)OC3,0,1,65*,x
Cc1oc2c(c1C(=O)NCc1cccnc1)C(=O)c1ccccc1C2=O,9.2*,-1,32,x
O=C(NCCCn1ccnc1)C(=O)NCC1OCCCN1S(=O)(=O)c1ccc(Cl)cc1 (stereo not drawn),-1,-1,4,-3
CCN(CC)CCNC(=O)C(=O)NCC1OCCN1S(=O)(=O)c1cccs1 (stereo not drawn),-2,-3,1,-3
NC1=CC(=O)c2cccc3cccc1c23,3,14*,2,x
Cc1ccc(S(=O)(=O)c2cc3c(=O)n4ccccc4nc3n(Cc3ccco3)c2=N)cc1C,-1,-2,70*,x
COC(=O)c1cccc(NC(=O)CSc2nnc(C)o2)c1,-4,7.5*,7,4
N#Cc1cccc2c1-c1ccccc1/C2=N/NC(N)=O,10*,-4,-16,-6
O=[N+]([O-])c1cc([N+](=O)[O-])c(Oc2c(Cl)cccc2Cl)cc1NN1CCCCC1,2,4.8*,8,-6
O=C(COc1ccc2c3c(c(=O)oc2c1)CCC3)N1CCN(c2ccccc2)CC1,11*,-3,6,2
O=Cc1cc(N=Nc2ccccc2Cl)ccc1O,-4,9.7*,22,2
O=C(CNC(=O)COc1ccccc1)NCc1cccnc1,-1,-3,2,-1
Cc1[nH]c(=S)c(C#N)c(C)c1C(=O)Nc1ccccc1,-4,-3,4,4
Cc1cc(=O)oc2c3c(cc(OCC(=O)NCCN4CCOCC4)c12)OC(C)(C)CC3,-1,-1,2,0
O=C1CC(/C=C/c2ccccn2)=Nc2ccccc2N1,-2,-6,0,1
SMILES,VIM-2 inhibitor,IMP-1 inhibitor,core dimer inh,NadD block
CCn1c(/C=C/c2c[nH]c3ccccc23)nc2ccccc2c1=O,-6,-4,0,-1
Cc1nnc2c3ccccc3c(Cl)nn12,5,-1,-3,-8
Cc1nc2c(sc(=S)n2Cc2ccco2)c(=O)n1CC(=O)Nc1ccccc1F,-2,6.0*,18,-5
COc1ccc(C(=O)N2CCC(C(=O)N3CCN(Cc4ccccc4)CC3)CC2)cc1,-2,-1,-2,2
CCCc1cc(=O)oc2cc(C)c(CN3CCCC3)c(O)c12,4,7.7*,53*,29*
Cc1ccc(S(=O)(=O)N2[C@@H](c3ccccc3F)C(C(=O)O)=CC[C@H]2c2cccc(Cl)c2)cc1,x,x,5,2
CC(C)Oc1ccc2c3c(c(=O)oc2c1)CCC3,8.6*,-2,3,-1
Cc1ccc(S(=O)(=O)N2CCCCC2)cc1NC(=O)CSc1ccc2c(c1)OCCO2,0,7.1*,29,5
Cc1c(Cc2ccccc2)c(=O)oc2c(CN(C)C)c(O)c(Cl)cc12,-2,4.7*,-8,5

# Screens as filed in PubChem.
